Activity calls are given as the source filed them. The rule behind the calls is not given here.
Tests used:
Cytochrome P450 26A1 = target: T1, Cytochrome P450 26A1 (Homo sapiens, UniProt O43174); assay: Inhibition of CYP26A1 in human MCF7 cells
T1 sequence (O43174 whole entry): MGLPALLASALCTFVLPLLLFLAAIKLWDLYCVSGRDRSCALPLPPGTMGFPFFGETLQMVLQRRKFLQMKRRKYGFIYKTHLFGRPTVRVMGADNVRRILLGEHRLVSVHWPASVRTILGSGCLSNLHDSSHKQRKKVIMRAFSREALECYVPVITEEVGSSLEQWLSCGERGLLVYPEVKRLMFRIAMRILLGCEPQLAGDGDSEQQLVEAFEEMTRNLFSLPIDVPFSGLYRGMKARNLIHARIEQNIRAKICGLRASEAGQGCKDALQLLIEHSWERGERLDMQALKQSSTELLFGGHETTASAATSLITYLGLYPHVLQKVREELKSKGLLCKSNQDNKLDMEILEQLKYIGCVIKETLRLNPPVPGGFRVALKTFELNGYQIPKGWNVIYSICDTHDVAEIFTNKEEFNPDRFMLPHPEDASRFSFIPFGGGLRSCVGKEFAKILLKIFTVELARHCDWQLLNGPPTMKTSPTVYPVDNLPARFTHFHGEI

SH-SY5Y [1] = assay: Increase of all-trans retinoic acid-induced CYP26B1 mRNA expression in human SH-SY5Y cells at 1 uM after 24 hrs relative to all-trans retinoic acid; format: functional
In short: (§1)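 SH-SY5Y neuroblastoma cells were grown at 37 °C in RPMI 1640 with 10% foetal calf serum and 2 mM L-glutamine under 5% CO2. Inhibitor was given alone or with atRA (DMSO vehicle) for 24 h. Total RNA was reverse transcribed and CYP26B1 was measured by TaqMan real-time PCR, normalised to β-actin. Results are fold change versus atRA-only cells by the comparative Ct method, mean ± S.E.M., n ≥ 3.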

SH-SY5Y [2] = assay: Increase in all-trans retinoic acid-induced CYP26B1 mRNA expression in human SH-SY5Y cells at 0.01 to 10 uM after 24 hrs relative to all-trans retinoic acid; format: functional; conditions: in the assay text read “0.1 to 10 uM” for “0.01 to 10 uM”; in short: as §1
SH-SY5Y [3] = assay: Increase of CYP26B1 mRNA expression in human SH-SY5Y cells; format: functional, cell-based; in short: as §1
SH-SY5Y [4] = assay: Increase in all-trans retinoic acid-induced CYP26B1 mRNA expression in human SH-SY5Y cells at 10 uM relative to R116010; format: functional, cell-based
T47D = assay: Inhibition of all-trans retinoic acid metabolism in human T47D cells; format: functional, cell-based

Structure (SMILES)	IC50 (Cytochrome P450 26A1) [µM]	also measured
c1ccc(C(c2ccc(Nc3nc4ccccc4s3)cc2)n2ccnc2)cc1 (stereo unspecified)	1.5	fold change (FC) (SH-SY5Y [2]): 2; Activity (SH-SY5Y [3]): inactive
CC(c1ccc(Nc2ccccc2)cc1)n1ccnc1 (stereo unspecified)	35	
c1ccc(Nc2ccc(C(c3ccccc3)n3ccnc3)cc2)cc1 (stereo unspecified)	5	
c1ccc(C(c2ccc(Nc3ccc4c(c3)CCC4)cc2)n2ccnc2)cc1 (stereo unspecified)	1	
c1ccc(C(c2ccc(Nc3nc4ccccc4[nH]3)cc2)n2ccnc2)cc1 (stereo unspecified)	2.5	
c1ccc(C(c2ccc(Nc3ccc4ccccc4c3)cc2)n2ccnc2)cc1 (stereo unspecified)	0.5	Activity (SH-SY5Y [4]): Active; Activity (SH-SY5Y [3]): inactive
C[C@H]([C@@H](c1ccc(Nc2nc3ccccc3s2)cc1)n1ccnc1)N(C)C		IC50 (T47D): 0.0087 µM; fold change (FC) (SH-SY5Y [1]): 5

Now from value to molecule, other results behind:

IC50 (Cytochrome P450 26A1) [µM]	Structure (SMILES)	also measured
5	c1ccc(Nc2ccc(C(c3ccccc3)n3cncn3)cc2)cc1 (stereo unspecified)	Activity (SH-SY5Y [1]): inactive
15	CC(c1ccc(Nc2ccc3ccccc3c2)cc1)n1ccnc1 (stereo unspecified)	
0.9	c1ccc(C(c2ccc(Nc3nc4ccccc4o3)cc2)n2ccnc2)cc1 (stereo unspecified)	fold change (FC) (SH-SY5Y [2]): 4; Activity (SH-SY5Y [3]): inactive
4.5	CCc1ccc(C(c2cc3ccccc3o2)n2cncn2)cc1 (stereo unspecified)	
> 50	CC(c1ccc(Nc2ccccc2)cc1)n1cncn1 (stereo unspecified)	
7	c1ccc(-c2ccc(C(c3cc4ccccc4o3)n3cncn3)cc2)cc1 (stereo unspecified)	
